Source: PubChem BioAssay (several laboratories)
Insulin prom up: insulin promoter activators in MIN6 cells, imaging, high-content screening, mouse beta cells; MIN6 insulin promoter-GFP reporter; active compounds read high; z-score at 5 µM; 190,000 compounds, 0.3% hits; AID 1625, 2009;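 active means z-score above 3 at 5 µM with at least 500 cells counted in the well; inconclusive means wells under 500 cells, flagged as cytotoxic or low count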
ROMK primary: ROMK potassium channel modulators, primary screen, cell-based, thallium flux, MLSMR library | B-score at 10 µM | ATP-sensitive inward rectifier potassium channel 1 (Homo sapiens), P48048 | Tet-inducible ROMK, thallium flux fluorescence; actives lie on both sides | 130,000 compounds, 2% hits;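 active means signal ratio slope over the read window, or its plate-corrected B-score, at least 3 SD from the plate mean, either direction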;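 further: B-score of the F/F0 ratio slope over 7 to 12 s after thallium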
Target sequence (P48048 whole entry, looked up): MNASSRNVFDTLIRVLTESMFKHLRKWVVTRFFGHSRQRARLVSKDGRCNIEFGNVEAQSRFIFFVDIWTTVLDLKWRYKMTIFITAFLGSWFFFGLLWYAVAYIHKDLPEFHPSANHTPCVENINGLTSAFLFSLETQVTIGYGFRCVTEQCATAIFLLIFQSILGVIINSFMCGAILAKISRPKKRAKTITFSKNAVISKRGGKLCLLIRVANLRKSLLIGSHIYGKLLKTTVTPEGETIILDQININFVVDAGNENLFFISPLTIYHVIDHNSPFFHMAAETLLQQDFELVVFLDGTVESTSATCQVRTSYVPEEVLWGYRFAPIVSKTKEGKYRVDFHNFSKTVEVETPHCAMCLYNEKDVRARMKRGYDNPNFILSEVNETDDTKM
sdo1 growth: growth rescue of sdo1-depleted yeast, primary screen, S. cerevisiae, bone marrow failure model; S. cerevisiae sdo1-depleted JHY4D growth rescue, OD600 30 h; active compounds read high; pdr5 snq2 efflux-pump mutant strain; z-score at 10 µM; 140,000 compounds, 0.21% hits; AID 817, 2007;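 active means z-score above 3 at both the 24 hr and the 30 hr optical density reads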
ABCB1 block: ABCB1 efflux pump inhibitors, primary screen, cell-based, multiplex, flow cytometry, ABCG2 counter-screen. ATP-dependent translocase ABCB1 (Homo sapiens), P08183. CCRF-Adr cells, JC-1 efflux. 190,000 compounds, 0.067% hits. AID 1326, 2008. inhibition, % at 6.6 µM; in the data active means inhibition above about 40%;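 further: higher value means more JC-1 retained so stronger ABCB1 efflux block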
Autophagy HCS: autophagy modulators in MEF cells, primary screen, imaging, high-content, MEF GFP-LC3; AID 463193, 2010; 190,000 compounds, 0.98% hits; calls only at 10 µM (by protocol); MEF GFP-LC3 puncta imaging; test concentration mostly 10 µM;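 active means percentage of spot-positive cells more than 3 SD above its plate mean, without a fluorescence outlier flag or 80% toxicity; inconclusive means no clear call, values can overlap the other calls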
ABCG2 block: ABCG2 efflux pump inhibitors, primary screen, multiplex with ABCB1, IgMXP3 cells, flow cytometry; Broad substrate specificity ATP-binding cassette transporter ABCG2 (Homo sapiens), Q9UNQ0; JC-1 efflux; inhibition, % at 6.6 µM; 190,000 compounds, 0.1% hits; AID 1325, 2008;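 active means inhibition above 80%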
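Times: 10 min at 25 °C | Test system: Two drug-resistant human cell lines, ABCG2 and ABCB1 | Quantity: 3 million cells/mL final, two lines in 1:1 ratio | Signal: Flow cytometry, 530 nm JC-1 signal | Dosing: Compound at 6.6 µM | Controls: Nicardipine and DMSO wells | Reagent: JC-1 as fluorescent efflux pump substrate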
sdo1 rescue conf: SDO1-depleted yeast growth rescue, concentration-response, diseases of bone marrow failure, JHY4D, OD600; 440 compounds, 44% hits; S. cerevisiae JHY4D (SDO1-depleted) growth rescue, 30 h; active compounds read high; efflux-deficient strain, SNQ2 and PDR5 mutated; AID 949, 2007; OD recovery (concentration not given with the values); shares compounds with sdo1 growth;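 active means yeast growth recovered at 30 hours, either rising with dose fitted slope above 0.001 or with average optical density gain above 0.07, some results past the limit were not filed as active; inactive means growth falling with dose or no effect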
ABCB1 single pt: ABCB1 efflux pump inhibitors, confirmation, cell-based, single point, ABCG2 counter-screen. inhibition, % at 6.6 µM. CCRF-Adr cells, JC-1 efflux, flow cytometry. shares compounds with ABCG2 block. AID 1451, 2008. 270 compounds, 7% hits;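 active means inhibition of pump activity above 50%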
ABCG2 single pt: ABCG2 efflux pump inhibitors, confirmation, single point, IgMXP3 cells, ABCB1 counter-screen paired. shares compounds with ABCG2 block. JC-1 efflux, flow cytometry. inhibition, % at 6.6 µM. 270 compounds, 6% hits;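 active means inhibition above 50%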
IgMXP3 autofluor: compound autofluorescence in ABCG2-expressing IgMXP3 cells, confirmation, artefact control for ABC transporter inhibitor project, cell-based, 488/530 nm, flow cytometry. shares compounds with ABCG2 block. compound autofluorescence 488/530 nm; active compounds read high. fluorescence at 6.6 µM. 270 compounds, 30% hits. AID 1480, 2009;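 active means fluorescence in ABCG2-expressing cells above the plate's control-well mean plus 3 SD, cut at about 15 in these data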
CCRF autofluor: compound autofluorescence in ABCB1-expressing CCRF-Adr cells, confirmation, artefact control for ABC transporter inhibitor project, cell-based, 488/530 nm, flow cytometry | fluorescence at 6.6 µM | shares compounds with ABCG2 block | AID 1483, 2009 | compound autofluorescence 488/530 nm; active compounds read high | 270 compounds, 30% hits;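 active means fluorescence beyond the plate control mean plus 3 SD, with a fluorescence-to-maximum score over 2, cut at about 25 in these data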
ROMK hit retest: ROMK channel modulator hit retest, confirmation, cell-based, thallium flux, duplicate, resupplied hits | shares compounds with ROMK primary | fluorescence ratio; active compounds read low | normalized thallium flux (F/F0 slope) at 10 µM | 3,000 compounds, 54% hits;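 active means Flux at 10 µM at least 3 SD below or above vehicle control mean in one or both replicates; inconclusive means no clear call, values can overlap the other calls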
Numbers stand for hits; 0 = inactive; ? = inconclusive; - = no result given. In the library only some 2.3% were active in any assay of this set; here they are far more common.

SMILES	Insulin prom up	ROMK primary	sdo1 growth	ABCB1 block	Autophagy HCS	ABCG2 block	sdo1 rescue conf	others
S=C(NCc1ccco1)N/N=C/c1ccc(Cl)cc1	0	0	8.39	0	0	0	0.0788
Cc1cc(NC(=O)c2noc3c2CCc2ccccc2-3)n(-c2ccccc2)n1	0	-	9.63	0	0	0	0.0829	ROMK hit retest=0
CCOc1ccc(-c2nc(CSCC(=O)NCCN3CCOCC3)c(C)o2)cc1	0	-	0	0	0	0	0
O=C(Cc1c(F)cccc1Cl)Nc1ccc(S(=O)(=O)NCC2CCCO2)cc1 (stereo not drawn)	0	0	-	0	0	0	-
Cc1ccc(C(=O)OCC(=O)Nc2ccc(N(C)C)cc2)cc1NC(=O)c1ccco1	-	0	0	0	0	0	-
C=CCn1c(COc2ccc3c(c2)CCCC3)nnc1SCC(=O)Nc1cccc(SC)c1	0	0	0	0	0	0	-
CC(=O)NCC(=O)OC(C)C(=O)Nc1ccc(C(C)=O)cc1 (stereo not drawn)	0	-	0	0	0	0	-	ROMK hit retest=0
COc1ccc(C(=O)Oc2cc3c4c(c2)C(C)=CC(C)(C)N4C(=O)C3=O)cc1OC	0	-	0	0	0	90.6	-	ABCB1 single pt=0;ABCG2 single pt=0;IgMXP3 autofluor=0;CCRF autofluor=0
CNC(=O)c1cc2cc(OC)ccc2oc1=N	0	0	12	0	0	0	0.1
CC(=O)N/N=C/c1cc(C)n(-c2ccc(Br)cc2)c1C	0	-	0	0	0	0	-
CCCc1nc2ccccc2c(=O)n1N	-	0	3.6	0	0	0	0
Cc1ccc(C(=O)NNC(=O)c2ccc3ncccc3c2)cc1	-	0	-	0	0	0	-
COc1ccc(C(=O)Cn2nnc(-c3ccccc3NC(=O)C3CC3)n2)cc1	0	-	0	0	0	82.3	-	ABCB1 single pt=0;ABCG2 single pt=0;IgMXP3 autofluor=70;CCRF autofluor=0
O=[N+]([O-])c1ccc(COc2ccc(Br)cc2CN2CCOCC2)cc1	0	0	-	0	0	0	-
COCCNC(=O)C1=C(N)C(C(=O)Nc2ccc(C)c(S(=O)(=O)N3CCCCC3)c2)SC1=Nc1ccc(C)cc1C (stereo not drawn)	0	-	0	0	0	0	-
O=C(Nc1nnc(SCc2ccc(F)cc2)s1)c1ccc2c(c1)C(=O)N(c1ccccc1Cl)C2=O	0	0	-	0	0	0	-
O=C(CCCOc1ccc(Cl)cc1Cl)N/N=C/c1cccc([N+](=O)[O-])c1	0	0	0	0	0	0	0
N=C1c2ccccc2CN1NC(=O)CC12CC3CC(CC(C3)C1)C2	0	0	0	0	0	0	-
COC(=O)N/N=C/c1cc(C)n(-c2ccc(Br)cc2)c1C	0	-	-	-	-	-	-	ROMK hit retest=0
O=C(CSc1nnc(-c2ccco2)o1)c1ccccc1	0	-	0	0	0	0	0	ROMK hit retest=0
C/C(=N/NC(=O)c1ccc(C)s1)c1cccc(NC(=O)COc2ccc(Cl)cc2Cl)c1	0	0	0	0	0	0	0
COc1ccc(NC(=O)COC(=O)/C=C/C(=O)OCC(=O)Nc2ccc(OC)c(Cl)c2)cc1Cl	0	0	0	0	0	0	0
c1cnc(N2CCSCC2)nc1	0	0	8.9	0	0	0	0
Cc1ccc(NS(=O)(=O)c2ccc(OCC(N)=O)cc2)cc1	0	0	-	0	0	0	-
O=C(CCN1C(=O)c2ccccc2C1=O)Nc1ccc2c(c1)OCCO2	0	0	0	0	0	0	0.076
SMILES	Insulin prom up	ROMK primary	sdo1 growth	ABCB1 block	Autophagy HCS	ABCG2 block	sdo1 rescue conf	others
Cc1ccc(C(=O)COC(=O)c2ccc(Br)o2)cc1C	0	-	3.71	0	0	0	0.0812
COC(=O)c1c(NC(=O)Cc2cccs2)sc2c1CCCC2	0	0	7.54	0	0	0	0
Brc1cccc2sc(N3CCCC3)nc12	-	0	-	0	0	0	-
COc1ccccc1NC(=O)/C(=C/c1cccc([N+](=O)[O-])c1)c1ccccc1	0	0	0	0	0	0	-	ABCB1 single pt=0;ABCG2 single pt=0;IgMXP3 autofluor=0;CCRF autofluor=0
CC[n+]1c(/C=C2\Sc3ccccc3N2C)ccc2cccc(C)c21	?	-	-	0	?	151.4	-	ABCB1 single pt=0;ABCG2 single pt=0;IgMXP3 autofluor=273;CCRF autofluor=535
N#Cc1cnn2cc(-c3ncc(C(F)(F)F)cc3Cl)cnc12	0	-	7.35	0	0	0	0.0777
COc1ccc(N/N=C(/C#N)S(=O)(=O)C(C)(C)C)cc1	0	0	-	0	0	0	-
O=S(=O)(O)c1nc2ccccc2n1CCOc1ccccc1	0	0	8.3	0	0	0	0
Cn1nc(C(F)(F)F)cc1C(=O)Nc1ccc(Cl)cc1	0	-	-	-	-	-	-	ROMK hit retest=0
O=C1NC(c2ccc(-c3ccccc3[N+](=O)[O-])o2)C(C(=O)c2ccc(F)cc2)C(O)(C(F)(F)F)N1 (stereo not drawn)	0	-	0	0	0	88.4	-	ABCB1 single pt=0;ABCG2 single pt=0;IgMXP3 autofluor=14.7;CCRF autofluor=0
Brc1ccc(NC2=Nc3ccccc3CC2)cc1	0	-	13.3	0	0	0	0.0751	ROMK hit retest=0
S=C(Nc1ccccc1)Nc1nc2ccccc2n1CCOc1ccc(Br)cc1	0	-	7.6	0	0	0	0.089
CCCCn1c(O)c(N=Nc2ccccn2)c2ccccc21	0	0	0	0	0	0	-	ABCB1 single pt=0;ABCG2 single pt=51.4;IgMXP3 autofluor=0;CCRF autofluor=0
CC(C)[C@@H](N)C(=O)N/N=C/c1ccc2ncccc2c1	0	-	-	-	-	-	-
N#Cc1ccc(N/N=C/c2cn(-c3ccccc3)nc2-c2ccccc2)c([N+](=O)[O-])c1	0	0	0	0	0	0	0
